{
  "source": "ChEMBL document CHEMBL3608301",
  "about": "“Phenolic Compounds from Atriplex littoralis and Their Radiation-Mitigating Activity” (J Nat Prod, 2015)",
  "key": {"PBL [1]": {"system": "PBL", "assay": "Toxicity in 2-Gy gamma irradiated human PBL assessed as cytokinesis-block proliferation index at 3.7 uM treated for 2 to 19 hrs followed by compound washout measured after 72 hrs (reference value: 1.6 +/- 0.1)", "assay_type": "cell-based"}, "PBL [2]": {"system": "PBL", "assay": "Radioprotective activity in 2-Gy gamma irradiated human PBL assessed as incidence of micronuclei in 1000 binucleated cells at 3.7 uM treated for 2 to 19 hrs followed by compound washout measured after 72 hrs by cytochalasin-B-blocked micronucleus assay (reference value: 183 +/- 9.6)", "assay_type": "functional", "summary_of_the_method": "(§1)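 Venous blood from five healthy male volunteers was gamma-irradiated at 2 Gy (0.45 Gy/min) at room temperature, then cultured. Compounds (0.8–7.4 μM final) were added after irradiation for 19 h at 37 °C. Cells were rinsed and moved to fresh RPMI 1640 for 72 h. At least 1000 binucleated cells per sample were scored for micronuclei and CBPI calculated. Analysis used one-way ANOVA with Tukey test.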"}, "PBL [3]": {"system": "PBL", "assay": "Radioprotective activity in 2-Gy gamma irradiated human PBL assessed as incidence of micronuclei in binucleated cells at 3.7 uM treated for 2 to 19 hrs followed by compound washout measured after 72 hrs by cytochalasin-B-blocked micronucleus assay (reference value: 1.2 +/- 0.03)", "assay_type": "functional", "summary_of_the_method": "(§2)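 Venous blood from five healthy male volunteers was γ-irradiated at 2 Gy (0.45 Gy/min) at room temperature and cultured. Compounds (0.8−7.4 μM final) were added 2 to 19 h after irradiation, at 37 °C. Cultures were then rinsed and moved to fresh RPMI 1640 for 72 h. Cytokinesis-block micronucleus assay: ≥1000 binucleated cells scored per sample (Countryman–Heddle criteria). Controls were non-treated irradiated cultures; one-way ANOVA with Tukey test.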"}, "PBL [4]": {"system": "PBL", "assay": "Toxicity in 2-Gy gamma irradiated human PBL assessed as cytokinesis-block proliferation index at 1.8 uM treated for 2 to 19 hrs followed by compound washout measured after 72 hrs (reference value: 1.6 +/- 0.1)", "assay_type": "cell-based"}, "PBL [5]": {"system": "PBL", "assay": "Toxicity in 2-Gy gamma irradiated human PBL assessed as cytokinesis-block proliferation index at 7.4 uM treated for 2 to 19 hrs followed by compound washout measured after 72 hrs (reference value: 1.6 +/- 0.1)", "assay_type": "cell-based"}, "PBL [6]": {"system": "PBL", "assay": "Radioprotective activity in 2-Gy gamma irradiated human PBL assessed as binucleated cells with micronuclei at 3.7 uM treated for 2 to 19 hrs followed by compound washout measured after 72 hrs by cytochalasin-B-blocked micronucleus assay (reference value: 15.5 +/- 0.6%)", "assay_type": "functional", "summary_of_the_method": "as §2"}, "PBL [7]": {"system": "PBL", "assay": "Radioprotective activity in 2-Gy gamma irradiated human PBL assessed as frequency of micronuclei at 1.8 uM treated for 2 to 19 hrs followed by compound washout measured after 72 hrs by cytochalasin-B-blocked micronucleus assay relative to control", "assay_type": "functional", "summary_of_the_method": "as §2"}, "PBL [8]": {"system": "PBL", "assay": "Radioprotective activity in 2-Gy gamma irradiated human PBL assessed as binucleated cells with micronuclei at 1.8 uM treated for 2 to 19 hrs followed by compound washout measured after 72 hrs by cytochalasin-B-blocked micronucleus assay (reference value: 15.5 +/- 0.6%)", "assay_type": "functional", "summary_of_the_method": "as §2"}, "PBL [9]": {"system": "PBL", "assay": "Radioprotective activity in 2-Gy gamma irradiated human PBL assessed as frequency of micronuclei at 7.4 uM treated for 2 to 19 hrs followed by compound washout measured after 72 hrs by cytochalasin-B-blocked micronucleus assay relative to control", "assay_type": "functional", "summary_of_the_method": "as §2"}, "PBL [10]": {"system": "PBL", "assay": "Radioprotective activity in 2-Gy gamma irradiated human PBL assessed as incidence of micronuclei in 1000 binucleated cells at 1.8 uM treated for 2 to 19 hrs followed by compound washout measured after 72 hrs by cytochalasin-B-blocked micronucleus assay (reference value: 183 +/- 9.6)", "assay_type": "functional", "summary_of_the_method": "as §2"}, "PBL [11]": {"system": "PBL", "assay": "Radioprotective activity in 2-Gy gamma irradiated human PBL assessed as frequency of micronuclei at 3.7 uM treated for 2 to 19 hrs followed by compound washout measured after 72 hrs by cytochalasin-B-blocked micronucleus assay relative to control", "assay_type": "functional", "summary_of_the_method": "as §2"}, "PBL [12]": {"system": "PBL", "assay": "Radioprotective activity in 2-Gy gamma irradiated human PBL assessed as binucleated cells with micronuclei at 7.4 uM treated for 2 to 19 hrs followed by compound washout measured after 72 hrs by cytochalasin-B-blocked micronucleus assay (reference value: 15.5 +/- 0.6%)", "assay_type": "functional", "summary_of_the_method": "as §2"}, "PBL [13]": {"system": "PBL", "assay": "Radioprotective activity in 2-Gy gamma irradiated human PBL assessed as incidence of micronuclei in binucleated cells at 7.4 uM treated for 2 to 19 hrs followed by compound washout measured after 72 hrs by cytochalasin-B-blocked micronucleus assay (reference value: 1.2 +/- 0.03)", "assay_type": "functional", "summary_of_the_method": "as §2"}, "PBL [14]": {"system": "PBL", "assay": "Radioprotective activity in 2-Gy gamma irradiated human PBL assessed as incidence of micronuclei in binucleated cells at 1.8 uM treated for 2 to 19 hrs followed by compound washout measured after 72 hrs by cytochalasin-B-blocked micronucleus assay (reference value: 1.2 +/- 0.03)", "assay_type": "functional", "summary_of_the_method": "as §2"}, "PBL [15]": {"system": "PBL", "assay": "Radioprotective activity in 2-Gy gamma irradiated human PBL assessed as incidence of micronuclei in 1000 binucleated cells at 7.4 uM treated for 2 to 19 hrs followed by compound washout measured after 72 hrs by cytochalasin-B-blocked micronucleus assay (reference value: 183 +/- 9.6)", "assay_type": "functional", "summary_of_the_method": "as §1"}, "PBL [16]": {"system": "PBL", "assay": "Toxicity in 2-Gy gamma irradiated human PBL assessed as cytokinesis-block proliferation index at 3.5 uM treated for 2 to 19 hrs followed by compound washout measured after 72 hrs (reference value: 1.6 +/- 0.1)", "assay_type": "cell-based"}, "PBL [17]": {"system": "PBL", "assay": "Radioprotective activity in 2-Gy gamma irradiated human PBL assessed as incidence of micronuclei in 1000 binucleated cells at 7 uM treated for 2 to 19 hrs followed by compound washout measured after 72 hrs by cytochalasin-B-blocked micronucleus assay (reference value: 183 +/- 9.6)", "assay_type": "functional", "summary_of_the_method": "as §2"}, "PBL [18]": {"system": "PBL", "assay": "Radioprotective activity in 2-Gy gamma irradiated human PBL assessed as incidence of micronuclei in binucleated cells at 3.5 uM treated for 2 to 19 hrs followed by compound washout measured after 72 hrs by cytochalasin-B-blocked micronucleus assay (reference value: 1.2 +/- 0.03)", "assay_type": "functional", "summary_of_the_method": "as §2"}, "PBL [19]": {"system": "PBL", "assay": "Toxicity in 2-Gy gamma irradiated human PBL assessed as cytokinesis-block proliferation index at 7 uM treated for 2 to 19 hrs followed by compound washout measured after 72 hrs (reference value: 1.6 +/- 0.1)", "assay_type": "cell-based"}, "PBL [20]": {"system": "PBL", "assay": "Radioprotective activity in 2-Gy gamma irradiated human PBL assessed as binucleated cells with micronuclei at 3.5 uM treated for 2 to 19 hrs followed by compound washout measured after 72 hrs by cytochalasin-B-blocked micronucleus assay (reference value: 15.5 +/- 0.6%)", "assay_type": "functional", "summary_of_the_method": "as §2"}, "PBL [21]": {"system": "PBL", "assay": "Radioprotective activity in 2-Gy gamma irradiated human PBL assessed as frequency of micronuclei at 7 uM treated for 2 to 19 hrs followed by compound washout measured after 72 hrs by cytochalasin-B-blocked micronucleus assay relative to control", "assay_type": "functional", "summary_of_the_method": "as §2"}, "PBL [22]": {"system": "PBL", "assay": "Radioprotective activity in 2-Gy gamma irradiated human PBL assessed as frequency of micronuclei at 3.5 uM treated for 2 to 19 hrs followed by compound washout measured after 72 hrs by cytochalasin-B-blocked micronucleus assay relative to control", "assay_type": "functional", "summary_of_the_method": "as §2"}, "PBL [23]": {"system": "PBL", "assay": "Radioprotective activity in 2-Gy gamma irradiated human PBL assessed as binucleated cells with micronuclei at 7 uM treated for 2 to 19 hrs followed by compound washout measured after 72 hrs by cytochalasin-B-blocked micronucleus assay (reference value: 15.5 +/- 0.6%)", "assay_type": "functional", "summary_of_the_method": "as §2"}, "PBL [24]": {"system": "PBL", "assay": "Radioprotective activity in 2-Gy gamma irradiated human PBL assessed as incidence of micronuclei in 1000 binucleated cells at 3.5 uM treated for 2 to 19 hrs followed by compound washout measured after 72 hrs by cytochalasin-B-blocked micronucleus assay (reference value: 183 +/- 9.6)", "assay_type": "functional", "summary_of_the_method": "as §2"}, "PBL [25]": {"system": "PBL", "assay": "Radioprotective activity in 2-Gy gamma irradiated human PBL assessed as incidence of micronuclei in binucleated cells at 7 uM treated for 2 to 19 hrs followed by compound washout measured after 72 hrs by cytochalasin-B-blocked micronucleus assay (reference value: 1.2 +/- 0.03)", "assay_type": "functional", "summary_of_the_method": "as §2"}},
  "data": [
    {"smiles": "OC[C@H]1O[C@@H](Oc2ccc(O)cc2)[C@H](O)[C@@H](O)[C@@H]1O", "note": "[ARBUTIN]", "values": [
      {"measurement": "Activity", "setting": "PBL [1]", "value": 1.8},
      {"measurement": "Activity", "setting": "PBL [2]", "value": 189.3},
      {"measurement": "Activity", "setting": "PBL [3]", "value": 1.3},
      {"measurement": "Activity", "setting": "PBL [4]", "value": 1.7},
      {"measurement": "Activity", "setting": "PBL [5]", "value": 1.6},
      {"measurement": "Activity", "setting": "PBL [6]", "value": 15, "unit": "%"},
      {"measurement": "Activity", "setting": "PBL [7]", "value": 104.5, "unit": "%"},
      {"measurement": "Activity", "setting": "PBL [8]", "value": 15.1, "unit": "%"},
      {"measurement": "Activity", "setting": "PBL [9]", "value": 107.8, "unit": "%"},
      {"measurement": "Activity", "setting": "PBL [10]", "value": 191.2},
      {"measurement": "Activity", "setting": "PBL [11]", "value": 103.4, "unit": "%"},
      {"measurement": "Activity", "setting": "PBL [12]", "value": 15.8, "unit": "%"},
      {"measurement": "Activity", "setting": "PBL [13]", "value": 1.2},
      {"measurement": "Activity", "setting": "PBL [14]", "value": 1.3},
      {"measurement": "Activity", "setting": "PBL [15]", "value": 197.2}
    ]},
    {"smiles": "OC[C@H]1O[C@@H](OCc2ccc(O)cc2)[C@H](O)[C@@H](O)[C@@H]1O", "values": [
      {"measurement": "Activity", "setting": "PBL [16]", "value": 1.8},
      {"measurement": "Activity", "setting": "PBL [17]", "value": 159.2},
      {"measurement": "Activity", "setting": "PBL [18]", "value": 1.2},
      {"measurement": "Activity", "setting": "PBL [19]", "value": 1.7},
      {"measurement": "Activity", "setting": "PBL [4]", "value": 1.7},
      {"measurement": "Activity", "setting": "PBL [7]", "value": 85.5, "unit": "%"},
      {"measurement": "Activity", "setting": "PBL [20]", "value": 13.1, "unit": "%"},
      {"measurement": "Activity", "setting": "PBL [8]", "value": 13.1, "unit": "%"},
      {"measurement": "Activity", "setting": "PBL [21]", "value": 87, "unit": "%"},
      {"measurement": "Activity", "setting": "PBL [22]", "value": 85.1, "unit": "%"},
      {"measurement": "Activity", "setting": "PBL [10]", "value": 156.4},
      {"measurement": "Activity", "setting": "PBL [23]", "value": 13.6, "unit": "%"},
      {"measurement": "Activity", "setting": "PBL [24]", "value": 155.7},
      {"measurement": "Activity", "setting": "PBL [25]", "value": 1.2},
      {"measurement": "Activity", "setting": "PBL [14]", "value": 1.2}
    ]}
  ]
}
